In one data set the test system is Human respirovirus 3. As to the kind of experiment: Antiviral activity against Parainfluenza-3 virus assessed as inhibition of viral replication. It is filed as functional, organism-based. The gist of the method:
(§1)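 Cell culture virus assays. Inhibition of virus replication and compound cytotoxicity were scored by microscopic examination and confirmed by a colorimetric MTS cell viability assay. Selectivity index is the ratio of cytotoxic to antiviral concentration.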

For another data set, the system named is Human alphaherpesvirus 1. As to the kind of experiment: Antiviral activity against HSV1 assessed as inhibition of viral replication. The data set is classed as functional, organism-based. The gist of the method:
as §1

A short description of data set [1]: Antagonist activity at NMDAR in rat cerebellar granule neurons assessed as inhibition of NMDA-induced calcium flux after 5 mins using FURA-2AM in presence of glycine. The data set is classed as functional. The gist of the method: (§2)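 Primary cerebellar granule neuron cultures grown on poly-L-lysine-coated glass coverslips and used after 7-14 days in vitro. Intracellular calcium recorded in real time over 1200 s. Cells were stimulated with NMDA or glutamate (100 μM, with 10 μM glycine), then given increasing cumulative compound concentrations. Percent inhibition at each concentration was fitted by non-linear regression (variable slope). At least three experiments on three culture batches.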

Data set [2] has as its system Trypanosoma brucei. As to the kind of experiment: Antitrypanosomal activity against bloodstream form of Trypanosoma brucei 427 after 48 hrs by hemocytometer analysis. It is filed as functional, organism-based. As to conditions: Trypanosoma brucei, 427, 48 h.
The subject of the next data set is Human alphaherpesvirus 2. As to the kind of experiment: Antiviral activity against HSV2 assessed as inhibition of viral replication. It is filed as functional, organism-based. The gist of the method:
as §1

For a further data set, the system named is Punta Toro virus. Kind of data set: Antiviral activity against Punta Toro virus assessed as inhibition of viral replication. The data set is classed as functional, organism-based. The gist of the method:
as §1

The nature of data set [3]: Antagonist activity at NMDAR in rat cerebellar granule neurons assessed as inhibition of glutamate-induced calcium flux after 5 mins using FURA-2AM in presence of glycine. It is filed as functional. The gist of the method: as §2
The next data set deals with Coxsackievirus B4. Kind of data set: Antiviral activity against Coxsackievirus B4 assessed as inhibition of viral replication. The data set is classed as functional, organism-based. In short, it runs like this: as §1
The test system of the next data set is Sindbis virus. Kind of data set: Antiviral activity against Sindbis virus assessed as inhibition of viral replication. It is filed as functional, organism-based. In short, it runs like this:
as §1

A further data set concerns Vaccinia virus. Kind of data set: Antiviral activity against Vaccinia virus assessed as inhibition of viral replication. The data set is classed as functional, organism-based. The conditions noted are these: Orthopoxvirus vaccinia. The gist of the method:
as §1

Data set [4] has as its system Respiratory syncytial virus. As to the kind of experiment: Antiviral activity against RSV assessed as inhibition of viral replication. The data set is classed as functional, organism-based. The gist of the method:
as §1

The test system of a further data set is Feline coronavirus. As to the kind of experiment: Antiviral activity against Feline coronavirus assessed as inhibition of viral replication. The data set is classed as functional, organism-based. In short, it runs like this: as §1
For a further data set, the system named is Reovirus sp. Kind of data set: Antiviral activity against Reovirus 1 assessed as inhibition of viral replication. The data set is classed as functional, organism-based. In short, it runs like this: as §1
For another data set, the system named is Influenza A virus. Kind of data set: Antiinfluenza activity against Influenza A virus (A/Puerto Rico/8/1934(H1N1)) assessed as inhibition of viral replication. It is filed as functional, organism-based. In short, it runs like this:
as §1

The target of data set [5] is Matrix protein 2 (Influenza A virus) (UniProt P06821). As to the kind of experiment: Inhibition of Influenza A virus (A/Puerto Rico/8/1934(H1N1)) M2 channel expressed in Xenopus oocytes at 100 uM by two-electrode voltage clamp assay. The data set is classed as cell-based. As to conditions: Oocyte. Background: In two-electrode clamp one electrode senses voltage and the other passes current.

A further data set has as its system Influenza B virus. As to the kind of experiment: Antiinfluenza activity against Influenza B virus (B/Hong Kong/05/1972) assessed as inhibition of viral replication. The data set is classed as functional. The gist of the method:
as §1

A further data set has as its system H3N2 subtype. As to the kind of experiment: Antiinfluenza activity against Influenza A virus (A/Hong Kong/7/1987(H3N2)) assessed as inhibition of viral replication. The data set is classed as functional, organism-based. In short, it runs like this:
as §1

The subject of data set [6] is Vesicular stomatitis virus. Kind of data set: Antiviral activity against VSV in HeLa cells assessed as inhibition of viral replication. The data set is classed as functional, organism-based. In short, it runs like this:
as §1

The test system of data set [7] is Vesicular stomatitis virus. As to the kind of experiment: Antiviral activity against VSV in human HEL cells assessed as viability by MTS based microscopy. The data set is classed as functional, organism-based. In short, it runs like this: as §1
In data set [8] the test system is Trypanosoma brucei. Kind of data set: Ratio of compound IC90 to rimantadine IC90 for bloodstream form of Trypanosoma brucei 427. The data set is classed as functional.
Data set [9] can be described thus: Selectivity index, ratio of cytotoxicity for HeLa cells to ratio of EC50 for Vesicular stomatitis virus. The data set is classed as toxicity, cell-based. The conditions noted are these: human, read-out: Selectivity Index. In short, it runs like this:
as §1

Active and inactive are the calls of the source. The rule behind the calls is not given here.

One may read the IC50 as the concentration at which inhibition is half-maximal. The IC90 is the point of the concentration-response curve where the effect stands at 90%. Usually EC50 stands for the concentration needed to bring the measured effect to its halfway point.

Sequence of Matrix protein 2 (Influenza A virus) (P06821 whole entry): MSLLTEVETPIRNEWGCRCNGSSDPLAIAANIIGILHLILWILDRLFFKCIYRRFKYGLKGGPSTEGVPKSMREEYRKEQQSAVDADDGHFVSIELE

As to `CN(Cc1ccccc1)C12CC3CC(C)(CC(C1)c1ccccc13)C2`, the outcome with Human respirovirus 3, with Human alphaherpesvirus 1, in the data set with Human alphaherpesvirus 2, with Punta Toro virus, in the data set on Coxsackievirus B4 and in the data set on Sindbis virus was inactive. The outcome (in the data set with Vaccinia virus; in [4]; in the data set with Feline coronavirus; with Reovirus sp.) was inactive. In addition, the values for the IC50 (in data set [1]; in the data set on Trypanosoma brucei [2]; in [3]) were over 200 µM, 5.25 µM and over 500 µM, respectively. In the data set on Trypanosoma brucei [2], the concentration for an effect of 90% (IC90) came out at 10.8 µM.
For `CC12CC3CC(NCc4ccccc4)(CC(C1)c1ccccc13)C2`, the concentration for a half-maximal effect (EC50) in the data set with Influenza A virus amounted to 10 µM. For the same molecule, the outcome with Human respirovirus 3, in the data set with Human alphaherpesvirus 1, in the data set on Human alphaherpesvirus 2, in the data set on Influenza B virus, in the data set with Punta Toro virus and in the data set with Coxsackievirus B4 was inactive. The outcome (in the data set with Sindbis virus; with Vaccinia virus; in data set [4]; with H3N2 subtype; in the data set with Feline coronavirus; in the data set on Reovirus sp.) was inactive. Besides, the inhibition entry in [5] was “inactive”. Moreover, the concentration for half-maximal inhibition (IC50) was over 200 µM in data set [1], 3 µM with Trypanosoma brucei [2] and over 500 µM in data set [3]. The molecule further yielded a concentration for an effect of 90% (IC90) with Trypanosoma brucei [2] of 6.55 µM.
In the data set with Trypanosoma brucei [2], `CC12CC3CC(C)(C1)CC(N)(C3)C2` [MEMANTINE] returned a concentration for an effect of 90% (IC90) of 21.4 µM.
Consider `CC12CC3CC(N)(CC(C1)c1ccccc13)C2`, for which the outcome in the data set with Human respirovirus 3, with Human alphaherpesvirus 1, with Human alphaherpesvirus 2, in the data set on Punta Toro virus, in the data set on Coxsackievirus B4 and in the data set with Sindbis virus was inactive. Besides, the result (in the data set on Vaccinia virus; in [4]; in the data set on Feline coronavirus; in the data set with Reovirus sp.) was inactive. In [5], the inhibition entry is “inactive”. Moreover, the IC50 in [1] amounted to 13.6 µM; with Trypanosoma brucei [2], 4.8 µM; in [3], 22 µM. In the data set with Trypanosoma brucei [2], the IC90 is 9.6 µM.
Turning to `CC12CC3CC(N4CCCCC4)(CC(C1)c1ccccc13)C2`, the result (in the data set with Human respirovirus 3; in the data set on Human alphaherpesvirus 1; in the data set on Human alphaherpesvirus 2; in data set [7]; with Punta Toro virus; in the data set on Coxsackievirus B4) was inactive. The result (in the data set on Sindbis virus; with Vaccinia virus; in data set [4]; in the data set on Feline coronavirus; in the data set on Reovirus sp.) was inactive. Moreover, the values for the IC50 in data set [1] and in [3] were 101 µM and over 500 µM, respectively. Besides, in data set [6], the EC50 turned out to be 54 µM.
Consider `C#CCNC12CC3CC(C)(CC(C1)c1ccccc13)C2`, for which the result with Human respirovirus 3, in the data set on Human alphaherpesvirus 1, in the data set with Human alphaherpesvirus 2, with Punta Toro virus, with Coxsackievirus B4 and in the data set on Sindbis virus was inactive. Also, the outcome (in the data set on Vaccinia virus; in data set [4]; in the data set with Feline coronavirus; with Reovirus sp.) was inactive. In addition, the IC50 in [1] was 27.5 µM; with Trypanosoma brucei [2], 1.99 µM; in [3] it was over 500 µM. The 90% effect level with Trypanosoma brucei [2] (IC90) was put at 3.14 µM. Moreover, the Ratio in the data set on Trypanosoma brucei [8] was over 4.
With `C#CCN(CC#C)C12CC3CC(C)(CC(C1)c1ccccc13)C2`, the result (in the data set with Human respirovirus 3; in the data set on Human alphaherpesvirus 1; in the data set on Human alphaherpesvirus 2; in data set [7]; in the data set on Punta Toro virus; with Coxsackievirus B4) was inactive. In addition, the result (in the data set with Sindbis virus; in the data set with Vaccinia virus; in data set [4]; with Feline coronavirus; in the data set with Reovirus sp.) was inactive. Also, the concentration for half-maximal inhibition (IC50) in data set [1] was over 200 µM; in the data set with Trypanosoma brucei [2], 13.4 µM; in data set [3], over 500 µM. Also, the EC50 in data set [6] turned out to be 4 µM. In the data set with Trypanosoma brucei [2], this molecule yielded an IC90 of 21.6 µM. In addition, the selectivity ratio in [9] is 25.
Take `CN(C)C12CC3CC(C)(CC(C1)c1ccccc13)C2`: the outcome with Human respirovirus 3, in the data set on Human alphaherpesvirus 1, in the data set with Human alphaherpesvirus 2, in the data set with Punta Toro virus, with Coxsackievirus B4 and with Sindbis virus was inactive. In addition, the result (in the data set with Vaccinia virus; in data set [4]; in the data set with Feline coronavirus; in the data set with Reovirus sp.) was inactive. In addition, the inhibition result in data set [5] is “inactive”. Also, the half-inhibitory concentration (IC50) in data set [1] was determined as 11.8 µM; in the data set with Trypanosoma brucei [2] it was 1.99 µM; in [3], 87 µM. Also, the 90% effect level in the data set on Trypanosoma brucei [2] (IC90) was put at 3.14 µM.
In the data set with Trypanosoma brucei [2], `CC(N)C12CC3CC(CC(C3)C1)C2` (centres undefined) [RIMANTADINE] returned a 90% effect concentration (IC90) of 14 µM.
As for `CNC12CC3CC(C)(CC(C1)c1ccccc13)C2`, the result in the data set with Human respirovirus 3, in the data set with Human alphaherpesvirus 1, in the data set with Human alphaherpesvirus 2, with Punta Toro virus, with Coxsackievirus B4 and in the data set on Sindbis virus was inactive. Besides, the outcome (with Vaccinia virus; in data set [4]; in the data set with Feline coronavirus; in the data set with Reovirus sp.) was inactive. Also, the IC50 in data set [1] is 19.4 µM; in the data set with Trypanosoma brucei [2] it was 4.46 µM; in data set [3], 455 µM. This molecule also came in with an IC90 in the data set on Trypanosoma brucei [2] of 6.66 µM.

The values above are taken from ChEMBL document CHEMBL1933044.
